Results gathered from unrelated publications.
Each line is one published result; the experiments were not run side by side.
Observed: cell growth or viability

SMILES	cell line	test	setting	IC50
CCCCn1cnc2ccc(-c3ccc(NC(=O)Nc4ccc(F)cc4)nc3)cc2c1=O	A549	CCK-8	72 h	0.79 µM
COc1cc(C(=O)c2nc(-c3cccc4[nH]ccc34)c(C)[nH]2)cc(OC)c1OC	PC-3	MTS	72 h	0.0192 µM
COc1ccccc1/C=N/N=C1\C(=O)Nc2ccccc21	HUVEC	MTT	48 h	112 µg/mL
Cc1ccc(NNc2nc3ccc(Br)cc3c(=O)n2-c2ccccc2)cc1	NIH3T3	MTT	48 h	14.8 µM
Cc1c(C)c2c(c(C)c1O)CCC(C)(COc1ccc(CC3SC(=O)NC3=O)cc1)O2 (stereo not shown)	NIH3T3		96 h	37.1 µM
O=C(NO)Nc1nc2ccc(Br)cc2c(=O)n1-c1ccccc1	NIH3T3	MTT	48 h	122 µM
CCCCn1cnc2ccc(-c3ccc(NC(=O)Nc4ccccc4)nc3)cc2c1=O	A549	CCK-8	72 h	1.24 µM
O[C@@H]1[C@@H](O)[C@H](Nc2cc3cccnc3c3ncccc23)OC[C@H]1O	HFF-1	MTT	48 h, dark	42.8 µM
NNc1nc2ccc(Br)cc2c(=O)n1-c1ccc(F)cc1	NIH3T3	MTT	48 h	> 200 µM
Cc1cc(Nc2ncnc3ccc(NC4=NC(C)(C)CO4)cc23)ccc1Oc1ccn2ncnc2c1	NCI-H2170	ATP luminescence		0.088 µM
CCCn1cnc2ccc(-c3ccc(N4CCC(C)CC4=O)nc3)cc2c1=O (stereo not shown)	A549	CCK-8	72 h	> 10 µM
CCOc1cc2ncc(C#N)c(Nc3ccc(OCc4ccccn4)c(Cl)c3)c2cc1NC(=O)/C=C/CN(C)C	NCI-H2170	ATP luminescence		0.0057 µM
O=C1Nc2ccccc2/C1=N/N=C/c1cccc([N+](=O)[O-])c1	HUVEC	MTT	48 h	119 µg/mL
O=C(Nc1ccc(-c2ccc3ncn(Cc4ccccc4)c(=O)c3c2)cn1)c1ccc(F)cc1	A549	CCK-8	72 h	> 10 µM
CC1=CC(=O)C(C(C)C)=CC1=O	U-251	SRB	48 h	36.9 µM
CC(=O)Nc1ccc(O)cc1	NIH3T3		96 h	65.4 µM
COc1cc(C(=O)c2nc(-c3ccnc4[nH]ccc34)c[nH]2)cc(OC)c1OC	PC-3	MTS	72 h	0.0301 µM
CCCCC(=O)Nc1ncc(-c2ccc3ncn(CCC)c(=O)c3c2)cn1	A549	CCK-8	72 h	1.25 µM
NNc1nc2ccc(Br)cc2c(=O)n1-c1ccc(Cl)cc1	NIH3T3	MTT	48 h	19.7 µM
